CXCR6 block – inhibitors of human CXCR6 receptor; O00574; CHO-K1 PathHunter CXCR6 beta-arrestin, luminescence; inhibition, % at 20 µM; actives 0.36% (n = 360,000); in the data active = inhibition above about 34%, passing the limit was not always enough;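 note: antagonist mode with CXCL16 agonist at 10 nM final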
CCR6 antagonist – blocks CCL20-driven beta-arrestin recruitment at human CCR6 | P51684 | CHO-K1 CCR6 PathHunter beta-arrestin, luminescence, CCL20-stimulated | inhibition, % at 20 µM | actives 0.49% (n = 340,000) | AID 493098;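 active = compounds whose inhibition of the agonist-driven luminescence signal at 20 µM reaches about 50%, limit read from the data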;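 note: cells stimulated with CCL20 at 14 nM final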
Target sequence (P51684 whole entry, looked up): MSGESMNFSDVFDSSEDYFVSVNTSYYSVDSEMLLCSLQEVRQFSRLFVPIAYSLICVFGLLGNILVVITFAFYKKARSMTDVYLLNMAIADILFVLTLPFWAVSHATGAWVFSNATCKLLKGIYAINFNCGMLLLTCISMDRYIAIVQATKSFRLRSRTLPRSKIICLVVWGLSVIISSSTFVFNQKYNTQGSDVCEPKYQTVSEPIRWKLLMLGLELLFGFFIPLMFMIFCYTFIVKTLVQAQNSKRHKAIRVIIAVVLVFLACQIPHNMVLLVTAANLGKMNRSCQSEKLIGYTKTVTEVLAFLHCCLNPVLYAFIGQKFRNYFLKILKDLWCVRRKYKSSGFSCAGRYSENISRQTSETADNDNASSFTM
EBI2 block – EBI2 (human) antagonism. P32249. EBI2 beta-arrestin recruitment, luminescence, 7a,25-OHC stimulated. inhibition, % at 5 µM. actives 0.81% (n = 360,000). AID 651636; in the data active = inhibition above about 38%;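 note: enzyme fragment complementation signal reports receptor beta-arrestin coupling in cells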
m5-HT2A agonist – agonists of mouse serotonin 5-HT2A receptor (HTR2A); P35363; CHO-K1 mHTR2A beta-arrestin complementation, luminescence; percent of 30 µM serotonin response; activation, % at 7.6 µM; actives 0.66% (n = 360,000); AID 624169;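 active = activation above a run cutoff, the mean activation of all tested compounds plus 3 SD, cut at about 14% in these data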
APJ antagonist – APJ receptor antagonism | CHO-K1 APJ beta-arrestin complementation, luminescence | inhibition, % at 20 µM | actives 0.32% (n = 330,000) | AID 2521;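 active = inhibition above about 40% at 20 µM, limit read from the data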;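 note: cells challenged with 10 nM apelin-13 agonist together with compound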
APJ agonist – agonists of human APJ apelin receptor; P35414; CHO-K1 APJ PathHunter beta-arrestin, luminescence; 0% DMSO wells, 100% apelin; activation, % at 20 µM; actives 0.11% (n = 330,000); AID 2520;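 active = activation more than six SD over the plate average, tested at 20 µM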
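Incubation: overnight seeding, 90 min compound at 25 °C, 1 h detection; test system: PathHunter CHO-K1 APJ (AGTRL-1) beta-arrestin reporter cells; amount: 1000 cells/well; doses: one dose, 20 µM compound, 1% DMSO; measured by: beta-gal luminescence; measure: agonist-driven arrestin binding to APJ; benchmarks: negative DMSO alone, positive Apelin-13 at 10 nM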
Numbers stand for hits; 0 = inactive; - = not tested or not shown; ! = not active in a repeat. Only some compounds are listed: those with a hit (about 2.1% of all), similar ones and a draw of the others.

SMILES	CXCR6 block	CCR6 antagonist	EBI2 block	m5-HT2A agonist	APJ antagonist	APJ agonist
O=C(Nc1cc(Cl)ccc1O)C1CCCO1 (stereo not given)	0	0	0	0	0	0
N/C(=N\OC(=O)c1ccc2ccccc2c1)c1cccc([N+](=O)[O-])c1	0	0	0	0	0	0
Cc1c(CCOC(=O)C2C3CC4CC(C3)CC2C4)sc[n+]1CC(=O)c1ccc(Br)cc1 (stereo not given)	0	53!	0	0	0	0
Cc1nc(C)c(C(=O)N2CCCC(CCC(=O)NCc3ccc(F)c(F)c3)C2)s1 (stereo not given)	0	0	0	0	0	0
CC1CC(C)CN(S(=O)(=O)c2ccc(NC(=O)CN3CCCCCC3)cc2)C1 (stereo not given)	0	0	0	0	0	0
Cc1ccc(S(=O)(=O)/N=C2/C=C(Sc3ncn[nH]3)C(=O)c3ccccc32)cc1	81	92	0	20	-	-
O=C1C(Nc2ccc(O)cc2)=C/C(=N/S(=O)(=O)c2cccs2)c2ccccc21	0	59	0	0	-	-
O=Cc1ccc(O)c2ncccc12	47	0	0	0	0	0
COc1ccc(-n2c(Cc3cccn3C)nnc2SCC(=O)Nc2ccc(Cl)cc2)cc1	0	0	0	0	0	0
COc1cc(OC)cc(-c2nc3ccccc3c(=O)n2OC(=O)c2ccc(C)c(C)c2)c1	0	0	0	0	0	11.1
CCS(=O)(=O)c1ncc(Cl)c(C(=O)Nc2ccc(C)cc2)n1	0	0	53	0	0	0
O=C1C(Cl)=C(NC(=O)c2ccccc2)C(=O)C(Cl)=C1NC(=O)c1ccccc1	88.4	-	0	0	0	0
CC1=NN(C(N)=S)C(=O)C1N=Nc1c(C)cc(C)cc1C (stereo not given)	0	0	0	0	0	0
COCCCNc1nc2ccccc2nc1NS(=O)(=O)c1ccc(C)c(C)c1	0	0	0	0	0	0
C#CCOc1c(Cl)cc(/C=C2/C(=O)ON=C2C)cc1OC	0	0	0	0	0	0
O=[N+]([O-])c1ccc(N=Cc2sc3ccccc3c2O)cc1	0	51.6	0	0	0	0
CCn1nc([N+](=O)[O-])c(C(C#N)c2nc3cc(C(F)(F)F)ccc3s2)c(Cl)c1=O (stereo not given)	0	52.3	0	0	55.6	0
Cc1ccc(-c2nn3c(-c4ccco4)nnc3c3ccccc23)cc1S(=O)(=O)NCC1CCCO1 (stereo not given)	0	50.9	0	0	0	0
Cc1nc([N+](=O)[O-])c(Br)n1CC(=O)c1ccc2ccccc2c1	0	0	55	0	0	0
CNC(=S)N1CCC(c2nc3ccccc3s2)CC1	0	0	0	0	0	0
COc1ccc(Nc2nnc(SC(C(=O)Nc3cc(C)ccc3C)c3ccccc3)s2)cc1 (stereo not given)	0	0	0	0	0	0
Cc1ccc(S(=O)(=O)/N=C2\C=C(Nc3ccc(O)cc3)C(=O)c3ccccc32)cc1	0	63	0	0	0	0
Cc1ccc(N/C(N)=N/c2nc(C)cc(N3CCCCC3)n2)c(C)c1	0	0	0	0	0	28
Cc1cccc(N2CCN(C(=O)Cn3sc4nc(C)cc(C)c4c3=O)CC2C)c1 (stereo not given)	0	72	0	0	0	0
N#Cc1ccccc1S(=O)(=O)N1CCN(CC(=O)Nc2ccnn2C2CCCC2)CC1	0	0	0	0	0	0
SMILES	CXCR6 block	CCR6 antagonist	EBI2 block	m5-HT2A agonist	APJ antagonist	APJ agonist
Cn1cccc1-c1cc(C(=O)N/N=C/c2ccc(F)cc2)[nH]n1	0	0	0	0	0	0
FC(F)(F)c1cnc(NNC(=S)Nc2ccccc2Cl)c(Cl)c1	82	85	0	0	0	0
Nc1c(Cl)ncnc1N/N=C/c1ccccn1	-	50.1	-	-	-	-
CN(C(=O)CSc1nc(-c2ccccc2)cn1N)C(c1ccccc1)c1ccccc1	0	0	36	0	0	0
Cc1csc(Sc2ccc(S(=O)(=O)N3CCCC3)cn2)n1	0	0	0	0	0	0
Cc1ccc(NC2=C/C(=N/S(=O)(=O)c3cccs3)c3ccccc3C2=O)cc1	0	59	0	0	0	0
C=CCn1c2ccccc2c2nnc(SCC(=O)Nc3cc(C)on3)nc21	0	55	0	0	0	0
COc1ccccc1C(=O)N/C(N)=N/c1nc2ccccc2o1	0	75	0	0	0	0
Cc1ccc(OCCCSc2n[nH]c(N)n2)cc1	0	0	0	0	0	0
Cc1c(N=C2C=CC(=O)c3ccccc32)c(=O)n(-c2ccccc2)n1C	0	75	0	0	-	-
CSc1ccccc1OCc1cc(C(=O)N2CCCC(C)C2)no1 (stereo not given)	0	0	0	0	0	0
O=C(Oc1c(Cl)cc(Cl)c2cccnc12)c1cccc([N+](=O)[O-])c1	0	68	0	0	0	0
CSCCC(c1nc2ccccc2[nH]1)n1c(C)nc2ccccc21 (stereo not given)	0	-	0	0	-	-
C[n+]1cnn2c1SCC1(COC1)C2	0	0	0	0	0	0
O=C(NCc1ccc(N2CCCC2=O)cc1)c1ccc(F)cc1	0	0	0	0	0	0
COC(=O)C(C)NC(=O)CNS(=O)(=O)c1ccc(F)cc1 (stereo not given)	0	0	0	0	0	0
O=c1ccc2cc3c([nH]c4ccc(Br)cc43)oc-2c1O	45	-	0	0	0	0
OC(COc1ccc2cc(Br)ccc2c1)CN1CCCC1 (stereo not given)	0	0	0	0	0	0
O=C(Nc1ccc2c(c1)OCO2)c1ccc(N2CCCC2)c([N+](=O)[O-])c1	0	0	0	0	0	0
CCOC(=O)/C(=C\c1ccccc1)C(=O)c1cc(C(C)=O)c(Nc2ccccc2)s1	0	0	48	0	0	0
Cc1ccccc1OCCn1cc(/C=C(\C#N)C(=O)NCc2ccco2)c2ccccc21	0	0	0	0	0	0
CCCn1c(=N)n(CC(=O)c2ccc([N+](=O)[O-])cc2)c2ccccc21	0	0	0	0	0	0
O=C(CC1C(=O)NCCN1CC1CCCCC1)NCc1ccccc1Cl (stereo not given)	0	0	0	0	0	0
CC(=O)N(C1CC(C)C(C#N)(C#N)C1(C#N)C#N)N(C)C (stereo not given)	0	77.6	0	0	0	0
COc1ccc(/C=N/NC(=O)c2ccc(OC)c(OC)c2)cc1COc1c(F)c(F)c(F)c(F)c1F	0	0	0	0	0	0
COc1ccccc1N1CCN(Cc2ccc(O)c3ncccc23)CC1	0	0	72.6	0	0	0

Screens from PubChem BioAssay.
